The text below walks through data of PMC5123777 (Biochemistry, 2015).

The target of data set [1] is OXA-163 (Klebsiella pneumoniae, UniProt Q6XEC0, DEL214-217/S212D). Put plainly: Steady-state enzyme kinetics of substrate hydrolysis by OXA-163. The note with it: for Km / kcat: 30°C, 50 mM sodium phosphate pH 7.2, 15 mM sodium bicarbonate. The class given is biochemical, Klebsiella pneumoniae and Enterobacter cloacae. Summed up:
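OXA-163 was purified from induced culture supernatant (0.4 mM IPTG, 23°C, 20 h) by zinc-chelate chromatography and size exclusion, and quantified at A280. Hydrolysis was followed by UV at 260 nm (ceftazidime, cefotaxime), 262 nm (cephalothin), 298 nm (meropenem), or 299 nm (imipenem, doripenem, […]). Data were fitted to Michaelis–Menten; where Vmax was unreachable, kcat/Km came from a first-order fit.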

For data set [2], the target named is OXA-48 (Klebsiella pneumoniae, UniProt Q6XEC0). Put plainly: Steady-state enzyme kinetics of substrate hydrolysis by OXA-48. The note with it: for OXA-48 kcat/Km value smaller compared to imipenem: relative to imipenem kcat/Km. In kind it is biochemical.
In data set [3] the test system is class D β-lactamases (DBLs). To be noted: in vitro; cited from earlier work.
Data set [4] has as its target OXA-163 class D β-lactamase (Klebsiella pneumoniae and Enterobacter cloacae). The experiment in a line: crystal structure.
Data set [5] shares this target. Put plainly: SEC.
The target is the same in data set [6]. The experiment in a line: crystal structure. The source holds these as a separate data set.
Data set [7] deals with the molecule itself. Put plainly: SEC. A general note: Size exclusion chromatography separates by hydrodynamic size, large species first.

Turning to `CO/N=C(\C(=O)N[C@@H]1C(=O)N2C(C(=O)O)=C(COC(C)=O)CS[C@H]12)c1csc(N)n1` [Cefotaxime, cefotaxime], in data set [1] (OXA-163), the Km (as a rule, the concentration of substrate that gives half-maximal velocity) was determined as 36 ± 11 µM and the kcat (as a rule, the maximal rate divided by the concentration of active sites) worked out at 14 ± 1 s⁻¹.
On to `CC(C)(O/N=C(\C(=O)N[C@@H]1C(=O)N2C(C(=O)[O-])=C(C[n+]3ccccc3)CS[C@H]12)c1csc(N)n1)C(=O)O` [Ceftazidime, ceftazidime], for which, in data set [2], the “hydrolysis by OXA-48 (steady-state kinetics analysis)” value is “does not hydrolyze”. In addition, in data set [1] (OXA-163), the “hydrolysis by OXA-163” value is recorded as “does hydrolyze” and the Km was greater than 1000 µM.
As for `CC(=O)OCC1=C(C(=O)O)N2C(=O)[C@@H](NC(=O)Cc3cccs3)[C@H]2SC1` [Cephalothin, cephalothin], in data set [1] (OXA-163), the Km came out at 3.4 ± 0.4 µM and the kcat came to 1.7 ± 0.1 s⁻¹.
As for `C[C@@H](O)[C@H]1C(=O)N2C(C(=O)O)=C(S[C@@H]3CN[C@H](CNS(N)(=O)=O)C3)[C@H](C)[C@H]12` [Doripenem, doripenem], the “OXA-48 kcat/Km value smaller compared to imipenem” value in data set [2] is 56 fold. Moreover, in data set [1] (OXA-163), the Km worked out at 5 ± 0.4 µM and the kcat amounted to 0.018 ± 0.001 s⁻¹.
On to `C[C@@H](O)[C@H]1C(=O)N2C(C(=O)O)=C(SCCN=CN)C[C@H]12` [Imipenem, imipenem], for which, in data set [1] (OXA-163), the Km came to 3.6 ± 1 µM and the kcat came to 0.004 ± 0.001 s⁻¹. The “drop in the catalytic efficiency of OXA-163 in comparison to OXA-48” value in data set [1] (kcat/Km OXA-48 versus OXA-163) is 820 fold.
As for `C[C@@H](O)[C@H]1C(=O)N2C(C(=O)O)=C(S[C@@H]3CN[C@H](C(=O)N(C)C)C3)[C@H](C)[C@H]12` [Meropenem, meropenem], in data set [2], the “OXA-48 kcat/Km value smaller compared to imipenem” value is reported as 53 fold. In data set [1] (OXA-163), the Km was determined as 5.3 ± 0.5 µM and the kcat was 0.021 ± 0.001 s⁻¹.
Consider `[Cl-].[Na+]` [NaCl, sodium chloride], for which the “sodium chloride concentration at which most DBLs are fully inhibited” value in data set [3] is listed as 100 mM.
Turning to `O=C(Cc1cccs1)N[C@@H]1C(=O)N2C(C(=O)O)=C(/C=C/c3ccc([N+](=O)[O-])cc3[N+](=O)[O-])CS[C@H]12` [Nitrocefin, nitrocefin], in data set [1] (OXA-163), the Km was 19 ± 8 µM and the kcat was 34 ± 2 s⁻¹.
As for OXA-163 class D β-lactamase (enzyme), the stoichiometry N in data set [4], in data set [5] and in data set [6] was 2 throughout.

B1: OXA-48 class D β-lactamase (enzyme)
chain: KEWQENKSWNAHFTEHKSQGVVVLWNENKQQGFTNNLKRANQAFLPASTFKIPNSLIALDLGVVKDEHQVFKWDGQTRDIATWNRDHNLITAMKYSVVPVYQEFARQIGEARMSKMLHAFDYGNEDISGNVDSFWLDGGIRISATEQISFLRKLYHNKLHVSERSQRIVKQAMLTEANGDYIIRAKTGYSTRIEPKIGWWVGWVELDDNVWFFAMNMDMPTSDGLGLRQAITKEVLKQEKIIP
In the case of B1, the stoichiometry N (usually a count of units in the complex or per binding partner) in data set [7] was found to be 2.
